Measured values collected from several papers.
Each line is one published result; the experiments were not run side by side.
Target: Non-receptor tyrosine-protein kinase TNK1 (TNK1, Homo sapiens, UniProt Q13470)
One construct used (Q13470 1-666): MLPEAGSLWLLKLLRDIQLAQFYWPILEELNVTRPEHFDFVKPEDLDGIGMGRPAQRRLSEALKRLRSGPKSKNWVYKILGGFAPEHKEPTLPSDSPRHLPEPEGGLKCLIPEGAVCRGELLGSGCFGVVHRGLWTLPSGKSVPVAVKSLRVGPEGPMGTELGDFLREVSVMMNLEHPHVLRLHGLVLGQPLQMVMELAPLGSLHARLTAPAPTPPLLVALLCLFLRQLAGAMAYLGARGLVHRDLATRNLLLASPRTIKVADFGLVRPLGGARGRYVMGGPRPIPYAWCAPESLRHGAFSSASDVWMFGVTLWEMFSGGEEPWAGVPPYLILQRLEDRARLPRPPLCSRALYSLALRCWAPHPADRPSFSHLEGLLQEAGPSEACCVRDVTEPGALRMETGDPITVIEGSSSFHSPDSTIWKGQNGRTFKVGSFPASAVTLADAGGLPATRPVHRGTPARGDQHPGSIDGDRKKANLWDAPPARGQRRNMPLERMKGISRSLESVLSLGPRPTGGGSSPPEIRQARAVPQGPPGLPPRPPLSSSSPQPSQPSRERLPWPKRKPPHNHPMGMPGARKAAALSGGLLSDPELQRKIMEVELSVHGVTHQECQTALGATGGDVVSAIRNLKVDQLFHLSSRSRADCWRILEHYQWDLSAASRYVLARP

Structure (SMILES) | assay | setting | remaining binding [%]
CN(C)c1nccc(-c2cnn3ncccc23)n1 | binding | 1 µM | 67
O=C(c1ccc(Nc2nccc(-c3cc4ccccc4s3)n2)cc1)N1CCC(N2CCCC2)CC1 | binding, competition with immobilised ligand | 1 µM | 27
O=C(Nc1cccnn1)N1CCC(=Cc2cccc(Oc3ccc(C(F)(F)F)cn3)c2)CC1 | cell-free assay, competition with immobilised ligand | 1 µM | 98
CCN1CCN(Cc2ccc(C(=O)Nc3ccc(C)c(Oc4ccc5c(c4)CC(=O)N5)c3)cc2C(F)(F)F)CC1 | binding, competition with immobilised ligand | 1 µM | 100
Cc1cnn2ncc(-c3ccnc(N(C)C)n3)c2c1 | binding | 1 µM | 98
Cc1noc([C@H]2C[C@@H](c3ccc(C(F)(F)F)cc3)CN(C(=O)N3CCS(=O)(=O)C3)C2)n1 | cell-free assay, competition with immobilised ligand | 1 µM | 100
N[C@@H]1CCN(c2nccc(-c3cnn4ncccc34)n2)C1 | binding | 1 µM | 100
CNC(=O)[C@@H]1CC[C@@H](n2c(-c3ccc4cnccc4c3)nc3ccc(C(=O)NCc4cccc(C(N)=O)c4)cc32)C1 | binding, competition with immobilised ligand | 1 µM | 97
O=C(NCCCN1CCOCC1)c1ccc(Nc2ncc(Cl)c(-c3ccc(Cl)s3)n2)cc1 | binding, competition with immobilised ligand | 1 µM | 36
C[C@H]1CCN(c2nccc(-c3cnn4ncccc34)n2)C1 | binding | 1 µM | 100
COc1cc(C(=O)N2CCC(N3CCN(C)CC3)CC2)ccc1Nc1ncc2c(n1)N(C)c1ccccc1C(=O)N2C | binding, competition with immobilised ligand | 10 µM | 2.8
O=C(NCC1CCOCC1)c1n[nH]cc1NC(=O)c1c(F)cccc1F | binding, competition with immobilised ligand | 1 µM | 98
CNC(=O)c1ccc(Nc2ncc(C(F)(F)F)c(NCc3nccnc3N(C)S(C)(=O)=O)n2)cc1 | cell-free assay, competition with immobilised ligand | 0.1 µM | 100
CN(CCCC(F)(F)F)c1nccc(-c2cnn3ncccc23)n1 | binding | 1 µM | 83
O=C(c1ccc(Nc2ncc(Cl)c(-c3ccc(Cl)s3)n2)cc1)N1CCC(N2CCCC2)CC1 | binding, competition with immobilised ligand | 1 µM | 13
CN(C)c1nccc(-c2cnc3ncccn23)n1 | binding | 1 µM | 100
CC(C)CC(=O)N1CCc2nc(-c3ccc(Br)cc3)nc(N(C)Cc3ccccc3)c2C1 | cell-free assay, competition with immobilised ligand | 0.1 µM | 100
Nc1ncc2c(n1)-c1c([nH]c3ccc(C#CC4CC4)cc13)CCCC2 | binding, competition with immobilised ligand | 1 µM | 100
CC1=C(C#N)C(c2ccc3c(c2)c(NC(=O)c2ccccc2C)nn3C)C(C#N)=C(C)N1 | cell-free assay, competition with immobilised ligand | 1 µM | 76
C[C@@H](c1ccc(-n2cnc3c(N)ncnc32)cc1)N1CCc2nn(C)c(Cc3ccccc3)c2C1=O | binding, competition with immobilised ligand | 0.1 µM | 47
O=C(Nc1ccc(Oc2ccc(F)cc2)cc1)N1CCc2ncccc2[C@H]1c1ccc(F)cc1 | cell-free assay, competition with immobilised ligand | 1 µM | 96
c1cncc(-c2cccc(Nc3nccc(NC4CCCCC4)n3)c2)c1 | binding, competition with immobilised ligand | 10 µM | 40
